# Experiments:
# Format in all cases: functional
# Staphylococcus aureus [1] = experiment: Antimicrobial activity against methicillin-resistant Staphylococcus aureus by agar dilution CLSI method
# Method in brief: (§1)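 CLSI agar dilution MIC against S. aureus clinical isolates. Calcium was added to the medium for daptomycin testing. Vancomycin plates were read after a full 24-h incubation.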
# Staphylococcus aureus [2] = experiment: Antimicrobial activity against vancomycin-resistant Staphylococcus aureus 509 Michigan by agar dilution CLSI method
# Method in brief: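 Agar dilution MIC per CLSI methodology; calcium supplemented for daptomycin testing; vancomycin plates read after a full 24-h incubation.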
# Staphylococcus aureus [3] = experiment: Antimicrobial activity against vancomycin-intermediate Staphylococcus aureus 504 after 14 passages by multi-step resistance selection technique
# Method in brief: (§2)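 Multistep selection: 10 S. aureus strains (8 MRSA incl. two VRSA, two VISA; 2 MSSA) serially passaged daily at subinhibitory concentrations of each antimicrobial; MICs of mutants retested and compared with parent; clone identity versus parent confirmed by pulsed-field gel electrophoresis at study end.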
# Staphylococcus aureus [4] = experiment: Antimicrobial activity against vancomycin-resistant Staphylococcus aureus 509 Michigan after 14 passages by multi-step resistance selection technique; method in brief: as §2
# Staphylococcus aureus [5] = experiment: Antimicrobial activity against vancomycin-resistant Staphylococcus aureus 510 Hershey after 14 passages by multi-step resistance selection technique; method in brief: as §2
# Staphylococcus aureus [6] = experiment: Antimicrobial activity against methicillin-resistant Staphylococcus aureus 525 after 14 passages by multi-step resistance selection technique
# Method in brief: (§3)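 Multistep selection by daily serial passage of each strain in subinhibitory drug concentrations for the stated number of passages. Mutant MIC was then determined. Identity of mutants and parents was confirmed by pulsed-field gel electrophoresis.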
# Staphylococcus aureus [7] = experiment: Antimicrobial activity against methicillin-resistant Staphylococcus aureus 547 after 14 passages by multi-step resistance selection technique; method in brief: as §3
# Staphylococcus aureus [8] = experiment: Antimicrobial activity against vancomycin-intermediate Staphylococcus aureus 555 Hershey after 14 passages by multi-step resistance selection technique; method in brief: as §2
# Staphylococcus aureus [9] = experiment: Antimicrobial activity against methicillin-susceptible Staphylococcus aureus 540 after 14 passages by multi-step resistance selection technique; method in brief: as §3
# Staphylococcus aureus [10] = experiment: Antimicrobial activity against methicillin-susceptible Staphylococcus aureus 543 after 14 passages by multi-step resistance selection technique; method in brief: as §3
# Staphylococcus aureus [11] = experiment: Antimicrobial activity against panton-valentine leukocidin-negative community-acquired methicillin-resistant Staphylococcus aureus 481 after 16 passages with quinupristin-dalfopristin measured after 10 antibiotic-free subculture by multi-step resistance selection technique
# Method in brief: (§4)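 Mutants from multistep daily serial passage in subinhibitory drug were then subcultured daily 10 times on antibiotic-free medium. MIC was redetermined after these subcultures to assess stability. Clone identity was checked by pulsed-field gel electrophoresis.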
# Staphylococcus aureus [12] = experiment: Antimicrobial activity against panton-valentine leukocidin-positive community-acquired methicillin-resistant Staphylococcus aureus 490 after 17 passages with CG400549 measured after 10 antibiotic-free subculture by multi-step resistance selection technique
# Method in brief: (§5)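 Multistep-selected mutants (daily passage at subinhibitory drug levels) then subcultured 10 times daily on antibiotic-free medium; MIC redetermined afterwards and compared with the MIC recorded at the end of selection; clone identity to parent checked by pulsed-field gel electrophoresis.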
# Staphylococcus aureus [13] = experiment: Antimicrobial activity against panton-valentine leukocidin-positive community-acquired methicillin-resistant Staphylococcus aureus 490 after 14 passages with daptomycin measured after 10 antibiotic-free subculture by multi-step resistance selection technique; method in brief: as §5
# Staphylococcus aureus [14] = experiment: Antimicrobial activity against panton-valentine leukocidin-positive community-acquired methicillin-resistant Staphylococcus aureus 490 after 23 passages with quinupristin-dalfopristin measured after 10 antibiotic-free subculture by multi-step resistance selection technique; method in brief: as §5
# Staphylococcus aureus [15] = experiment: Antimicrobial activity against vancomycin-resistant Staphylococcus aureus 509 Michigan after 14 passages with CG400549 measured after 10 antibiotic-free subculture by multi-step resistance selection technique; method in brief: as §5
# Staphylococcus aureus [16] = experiment: Antimicrobial activity against vancomycin-resistant Staphylococcus aureus 509 Michigan after 28 passages with Linezolid measured after 10 antibiotic-free subculture by multi-step resistance selection technique; method in brief: as §5
# Staphylococcus aureus [17] = experiment: Antimicrobial activity against methicillin and vancomycin-resistant Staphylococcus aureus 510 after single-step resistance selection by agar dilution CLSI method
# Method in brief: (§6)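 Single-step selection on drug-containing agar across 10 strains (2 MSSA, 8 MRSA, including VRSA and VISA). Colonies arising on confluent background growth were retested by CLSI agar dilution MIC. Resistance was defined as an MIC more than 4× the parent MIC.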
# Staphylococcus aureus [18] = experiment: Antimicrobial activity against vancomycin-resistant Staphylococcus aureus 510 Hershey after 14 passages with quinupristin-dalfopristin measured after 10 antibiotic-free subculture by multi-step resistance selection technique; method in brief: as §5
# Staphylococcus aureus [19] = experiment: Antimicrobial activity against methicillin-resistant Staphylococcus aureus 547 by agar dilution CLSI method; method in brief: as §1
# Staphylococcus aureus [20] = experiment: Antimicrobial activity against methicillin-susceptible Staphylococcus aureus 543 by agar dilution CLSI method; method in brief: as §1
# Staphylococcus aureus [21] = experiment: Antimicrobial activity against panton-valentine leukocidin-negative community-acquired methicillin-resistant Staphylococcus aureus 481 after 14 passages by multi-step resistance selection technique; method in brief: as §3
# Staphylococcus aureus [22] = experiment: Antimicrobial activity against panton-valentine leukocidin-positive community-acquired methicillin-resistant Staphylococcus aureus 490 after 17 passages by multi-step resistance selection technique; method in brief: as §2
# Staphylococcus aureus [23] = experiment: Antimicrobial activity against vancomycin-intermediate Staphylococcus aureus 555 Hershey after 20 passages with quinupristin-dalfopristin measured after 10 antibiotic-free subculture by multi-step resistance selection technique; method in brief: as §5
# Staphylococcus aureus [24] = experiment: Antimicrobial activity against methicillin-susceptible Staphylococcus aureus 540 after 36 passages with Linezolid measured after 10 antibiotic-free subculture by multi-step resistance selection technique; method in brief: as §4
# Staphylococcus aureus [25] = experiment: Antimicrobial activity against methicillin-susceptible Staphylococcus aureus 540 after 16 passages with quinupristin-dalfopristin measured after 10 antibiotic-free subculture by multi-step resistance selection technique; method in brief: as §4
# Staphylococcus aureus [26] = experiment: Antimicrobial activity against methicillin-susceptible Staphylococcus aureus 543 after 15 passages with Linezolid measured after 10 antibiotic-free subculture by multi-step resistance selection technique; method in brief: as §4
# Staphylococcus aureus [27] = experiment: Antimicrobial activity against methicillin-susceptible Staphylococcus aureus 543 after 18 passages with quinupristin-dalfopristin measured after 10 antibiotic-free subculture by multi-step resistance selection technique; method in brief: as §4
# Staphylococcus aureus [28] = experiment: Antimicrobial activity against methicillin-resistant Staphylococcus aureus 490 after single-step resistance selection by agar dilution CLSI method; method in brief: as §6
# Staphylococcus aureus [29] = experiment: Antimicrobial activity against methicillin-resistant Staphylococcus aureus 525 after single-step resistance selection by agar dilution CLSI method; method in brief: as §6
# Staphylococcus aureus [30] = experiment: Antimicrobial activity against vancomycin-intermediate Staphylococcus aureus 504 after 50 passages by multi-step resistance selection technique
# Method in brief: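 Multistep selection: S. aureus strains (MSSA and MRSA, including VISA and VRSA) were passaged serially once daily in subinhibitory concentrations of each antimicrobial. Mutant and parent identities were confirmed by pulsed-field gel electrophoresis at the end of the study. Mutant MIC stability was checked after 10 daily subcultures on antibiotic-free media.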
# Staphylococcus aureus [31] = experiment: Antimicrobial activity against vancomycin-resistant Staphylococcus aureus 510 Hershey after 18 passages by multi-step resistance selection technique; method in brief: as §2
# Staphylococcus aureus [32] = experiment: Antimicrobial activity against methicillin-resistant Staphylococcus aureus 525 after 20 passages by multi-step resistance selection technique; method in brief: as §3
# Staphylococcus aureus [33] = experiment: Antimicrobial activity against vancomycin-intermediate Staphylococcus aureus 555 Hershey after 50 passages by multi-step resistance selection technique; method in brief: as §2
# Staphylococcus aureus [34] = experiment: Antimicrobial activity against methicillin-susceptible Staphylococcus aureus 540 after 24 passages by multi-step resistance selection technique; method in brief: as §3
# Staphylococcus aureus [35] = experiment: Antimicrobial activity against methicillin-susceptible Staphylococcus aureus 543 after 17 passages by multi-step resistance selection technique; method in brief: as §3
# Staphylococcus aureus [36] = experiment: Antimicrobial activity against panton-valentine leukocidin-positive community-acquired methicillin-resistant Staphylococcus aureus 490 after 14 passages by multi-step resistance selection technique; method in brief: as §2
Compound,MIC50 (Staphylococcus aureus [1]) [µg/mL],MIC90 (Staphylococcus aureus [1]) [µg/mL],MIC (Staphylococcus aureus [2]) [µg/mL],MIC (Staphylococcus aureus [11]) [µg/mL],MIC (Staphylococcus aureus [12]) [µg/mL],MIC (Staphylococcus aureus [13]) [µg/mL],MIC (Staphylococcus aureus [14]) [µg/mL],MIC (Staphylococcus aureus [15]) [µg/mL],MIC (Staphylococcus aureus [16]) [µg/mL],MIC (Staphylococcus aureus [17]) [µg/mL],MIC (Staphylococcus aureus [18]) [µg/mL],MIC (Staphylococcus aureus [19]) [µg/mL],MIC (Staphylococcus aureus [20]) [µg/mL],MIC (Staphylococcus aureus [21]) [µg/mL],MIC (Staphylococcus aureus [23]) [µg/mL],MIC (Staphylococcus aureus [24]) [µg/mL],MIC (Staphylococcus aureus [25]) [µg/mL],MIC (Staphylococcus aureus [26]) [µg/mL],MIC (Staphylococcus aureus [27]) [µg/mL],MIC (Staphylococcus aureus [28]) [µg/mL],also measured
Cc1c(N)cccc1Cn1ccc(OCCc2cccs2)cc1=O [CG-400549],0.25,0.25,1,0.25,8,0.25,0.125,> 64,0.5,0.125,0.25,0.125,0.125,2,0.25,0.125,0.125,0.125,0.125,0.125,MIC (Staphylococcus aureus [3]): 2 µg/mL; MIC (Staphylococcus aureus [4]): > 64 µg/mL; MIC (Staphylococcus aureus [5]): 4 µg/mL; MIC (Staphylococcus aureus [6]): 4 µg/mL; MIC (Staphylococcus aureus [7]): 32 µg/mL; MIC (Staphylococcus aureus [8]): 2 µg/mL; MIC (Staphylococcus aureus [9]): 16 µg/mL; MIC (Staphylococcus aureus [10]): 8 µg/mL; MIC (Staphylococcus aureus [22]): 8 µg/mL; MIC (Staphylococcus aureus [29]): 0.125 µg/mL
CCCCCCCCCC(=O)N[C@@H](Cc1c[nH]c2ccccc12)C(=O)N[C@H](CC(N)=O)C(=O)N[C@@H](CC(=O)O)C(=O)N[C@@H]1C(=O)NCC(=O)N[C@@H](CCCN)C(=O)N[C@@H](CC(=O)O)C(=O)N[C@H](C)C(=O)N[C@@H](CC(=O)O)C(=O)NCC(=O)N[C@H](CO)C(=O)N[C@@H]([C@H](C)CC(=O)O)C(=O)N[C@@H](CC(=O)c2ccccc2N)C(=O)O[C@@H]1C,0.5,0.5,1,1,1,4,1,1,2,0.5,0.5,1,1,8,2,2,2,2,2,0.5,MIC (Staphylococcus aureus [30]): 16 µg/mL; MIC (Staphylococcus aureus [31]): 8 µg/mL; MIC (Staphylococcus aureus [32]): 8 µg/mL; MIC (Staphylococcus aureus [33]): 32 µg/mL; MIC (Staphylococcus aureus [34]): 8 µg/mL; MIC (Staphylococcus aureus [35]): 8 µg/mL; MIC (Staphylococcus aureus [36]): 8 µg/mL; MIC (Staphylococcus aureus [29]): 0.5 µg/mL
